Laboratory results taken from ChEMBL document CHEMBL5108039, “Piperazine tethered bergenin heterocyclic hybrids: design, synthesis, anticancer activity, and molecular docking studies” (RSC Med Chem, 2022).

Experiments:
HCT-15 = assay: Cytotoxicity against human HCT-15 cells assessed as cell growth inhibition; type: functional, cell-based
Method in brief: (§1)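 Compounds were dissolved in sterile DMSO as 10 mg ml−1 stocks and tested for in vitro growth inhibition of human cancer cell lines. Doxorubicin was the standard drug and DMSO (0.01%) the vehicle control. IC50 values are reported as means.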

CAL-27 [1] = assay: Cytotoxicity against human CAL-27 cells assessed as cell growth inhibition; type: functional, cell-based; method in brief: as §1
SCC-9 [2] = assay: Cytotoxicity against human SCC-9 cells assessed as cell growth inhibition; type: functional, cell-based; method in brief: as §1
A549 = assay: Cytotoxicity against human A549 cells assessed as cell growth inhibition; type: functional, cell-based
Method in brief: (§2)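 Compounds were dissolved in sterile DMSO as 10 mg ml−1 stocks and tested in vitro for cytotoxicity in a cell-line panel, with DMSO (0.01%) as vehicle control and doxorubicin as standard. Mean IC50 values were reported, and the normal lung epithelial cells were tested up to 100 μM.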

MCF7 = assay: Cytotoxicity against human MCF7 cells assessed as cell growth inhibition; type: functional, cell-based; method in brief: as §1
[3] = Cytotoxicity against human BEAS-2B cells assessed as cell growth inhibition; type: toxicity, cell-based; method in brief: as §2
CAL-27 [4] = assay: Cell cycle arrest in human CAL-27 cells assessed as accumulation at G0/G1 phase at 31.5 uM incubated for 24 hrs by flow cytometry (reference value: 77.6 %); type: functional
CAL-27 [5] = assay: Cell cycle arrest in human CAL-27 cells assessed as accumulation at G0/G1 phase at 63 uM incubated for 24 hrs by flow cytometry (reference value: 77.6 %); type: functional
CAL-27 [6] = assay: Cell cycle arrest in human CAL-27 cells assessed as accumulation at S phase at 31.5 uM incubated for 24 hrs by flow cytometry (reference value: 3.6 %); type: functional
CAL-27 [7] = assay: Cell cycle arrest in human CAL-27 cells assessed as accumulation at S phase at 63 uM incubated for 24 hrs by flow cytometry (reference value: 3.6 %); type: functional
CAL-27 [8] = assay: Cell cycle arrest in human CAL-27 cells assessed as accumulation at G2/M phase at 31.5 uM incubated for 24 hrs by flow cytometry (reference value: 11.9 %); type: functional
CAL-27 [9] = assay: Cell cycle arrest in human CAL-27 cells assessed as accumulation at G2/M phase at 63 uM incubated for 24 hrs by flow cytometry (reference value: 11.9 %); type: functional
SCC-9 [10] = assay: Cell cycle arrest in human SCC-9 cells assessed as accumulation at G0/G1 phase at 46 uM incubated for 24 hrs by flow cytometry (reference value: 70.8 %); type: functional
SCC-9 [11] = assay: Cell cycle arrest in human SCC-9 cells assessed as accumulation at G0/G1 phase at 92 uM incubated for 24 hrs by flow cytometry (reference value: 70.8 %); type: functional
SCC-9 [12] = assay: Cell cycle arrest in human SCC-9 cells assessed as accumulation at S phase at 46 uM incubated for 24 hrs by flow cytometry (reference value: 14.4 %); type: functional
SCC-9 [13] = assay: Cell cycle arrest in human SCC-9 cells assessed as accumulation at S phase at 92 uM incubated for 24 hrs by flow cytometry (reference value: 14.4 %); type: functional
SCC-9 [14] = assay: Cell cycle arrest in human SCC-9 cells assessed as accumulation at G2/M phase at 46 uM incubated for 24 hrs by flow cytometry (reference value: 14.2 %); type: functional
SCC-9 [15] = assay: Cell cycle arrest in human SCC-9 cells assessed as accumulation at G2/M phase at 92 uM incubated for 24 hrs by flow cytometry (reference value: 14.2 %); type: functional
CAL-27 [16] = assay: Induction of apoptosis in human CAL-27 cells assessed as live cells at 31.5 uM incubated for 24 hrs by Annexin V-FITC/PI staining based flow cytometric analysis (reference value: 99.8 %); type: functional
Method in brief: (§3)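 CAL27 cells were treated with vehicle, doxorubicin or test compounds at 10–63 μM, and apoptosis was assessed by annexin V–FITC/PI staining with flow cytometry. Cells were scored as live, early apoptotic, late apoptotic or necrotic. The vehicle was DMSO (0.01%).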

CAL-27 [17] = assay: Induction of apoptosis in human CAL-27 cells assessed as early apoptotic cells at 31.5 uM incubated for 24 hrs by Annexin V-FITC/PI staining based flow cytometric analysis (reference value: 0.1 %); type: functional; method in brief: as §3
CAL-27 [18] = assay: Induction of apoptosis in human CAL-27 cells assessed as late apoptotic cells at 31.5 uM incubated for 24 hrs by Annexin V-FITC/PI staining based flow cytometric analysis (reference value: 0.1 %); type: functional; method in brief: as §3
CAL-27 [19] = assay: Induction of apoptosis in human CAL-27 cells assessed as necrotic cells at 31.5 uM incubated for 24 hrs by Annexin V-FITC/PI staining based flow cytometric analysis (reference value: 0.0 %); type: functional
CAL-27 [20] = assay: Induction of apoptosis in human CAL-27 cells assessed as live cells at 63 uM incubated for 24 hrs by Annexin V-FITC/PI staining based flow cytometric analysis (reference value: 99.8 %); type: functional; method in brief: as §3
CAL-27 [21] = assay: Induction of apoptosis in human CAL-27 cells assessed as early apoptotic cells at 63 uM incubated for 24 hrs by Annexin V-FITC/PI staining based flow cytometric analysis (reference value: 0.1 %); type: functional; method in brief: as §3
CAL-27 [22] = assay: Induction of apoptosis in human CAL-27 cells assessed as late apoptotic cells at 63 uM incubated for 24 hrs by Annexin V-FITC/PI staining based flow cytometric analysis (reference value: 0.1 %); type: functional; method in brief: as §3
CAL-27 [23] = assay: Induction of apoptosis in human CAL-27 cells assessed as necrotic cells at 63 uM incubated for 24 hrs by Annexin V-FITC/PI staining based flow cytometric analysis (reference value: 0.0 %); type: functional
SCC-9 [24] = assay: Induction of apoptosis in human SCC-9 cells assessed as live cells at 46 uM incubated for 24 hrs by Annexin V-FITC/PI staining based flow cytometric analysis (reference value: 95.7 %); type: functional
SCC-9 [25] = assay: Induction of apoptosis in human SCC-9 cells assessed as early apoptotic cells at 46 uM incubated for 24 hrs by Annexin V-FITC/PI staining based flow cytometric analysis (reference value: 2.8 %); type: functional
SCC-9 [26] = assay: Induction of apoptosis in human SCC-9 cells assessed as late apoptotic cells at 46 uM incubated for 24 hrs by Annexin V-FITC/PI staining based flow cytometric analysis (reference value: 1.4 %); type: functional
SCC-9 [27] = assay: Induction of apoptosis in human SCC-9 cells assessed as necrotic cells at 46 uM incubated for 24 hrs by Annexin V-FITC/PI staining based flow cytometric analysis (reference value: 0.1 %); type: functional
SCC-9 [28] = assay: Induction of apoptosis in human SCC-9 cells assessed as live cells at 92 uM incubated for 24 hrs by Annexin V-FITC/PI staining based flow cytometric analysis (reference value: 95.7 %); type: functional
SCC-9 [29] = assay: Induction of apoptosis in human SCC-9 cells assessed as early apoptotic cells at 92 uM incubated for 24 hrs by Annexin V-FITC/PI staining based flow cytometric analysis (reference value: 2.8 %); type: functional
SCC-9 [30] = assay: Induction of apoptosis in human SCC-9 cells assessed as late apoptotic cells at 92 uM incubated for 24 hrs by Annexin V-FITC/PI staining based flow cytometric analysis (reference value: 1.4 %); type: functional
SCC-9 [31] = assay: Induction of apoptosis in human SCC-9 cells assessed as necrotic cells at 92 uM incubated for 24 hrs by Annexin V-FITC/PI staining based flow cytometric analysis (reference value: 0.1 %); type: functional

COc1c(O)c(CN2CCN(CC(=O)Nc3nc4ccc(C)cc4s3)CC2)c2c(c1O)C1O[C@H](CO)[C@@H](O)[C@H](O)C1OC2=O (some centres undefined)
IC50 (HCT-15): > 100 µM | IC50 (CAL-27 [1]): 63.7 µM | IC50 (SCC-9 [2]): 91.9 µM | IC50 (A549): 90.6 µM | IC50 (MCF7): 74.5 µM | IC50 [3]: > 100 µM | Activity (CAL-27 [4]): 85.4% | Activity (CAL-27 [5]): 82.1% | Activity (CAL-27 [6]): 3.7% | Activity (CAL-27 [7]): 3.2% | Activity (CAL-27 [8]): 11.5% | Activity (CAL-27 [9]): 15.3% | Activity (SCC-9 [10]): 76.9% | Activity (SCC-9 [11]): 85.7% | Activity (SCC-9 [12]): 11.3% | Activity (SCC-9 [13]): 4.9% | Activity (SCC-9 [14]): 11.7% | Activity (SCC-9 [15]): 9.4% | Activity (CAL-27 [16]): 89% | Activity (CAL-27 [17]): 8.3% | Activity (CAL-27 [18]): 2.6% | Activity (CAL-27 [19]): 0.4% | Activity (CAL-27 [20]): 81.1% | Activity (CAL-27 [21]): 11.7% | Activity (CAL-27 [22]): 4.2% | Activity (CAL-27 [23]): 3% | Activity (SCC-9 [24]): 38.2% | Activity (SCC-9 [25]): 9.4% | Activity (SCC-9 [26]): 14.7% | Activity (SCC-9 [27]): 37.6% | Activity (SCC-9 [28]): 53.5% | Activity (SCC-9 [29]): 7.5% | Activity (SCC-9 [30]): 12% | Activity (SCC-9 [31]): 27%
